Assay results published in ChEMBL document CHEMBL4052710 (Bioorg Med Chem Lett, 2017).
The source made the active and inactive calls. The rule behind the calls is not given here.

What was measured:
T47D [1] = assay: Induction of apoptosis in human T47D cells assessed as necrotic cells level at 1 uM incubated for 48 hrs by annexin V-FITC and propidium iodide staining based flow cytometry (reference value: 2.79%); type: functional
T47D [2] = assay: Growth inhibition of human T47D cells incubated for 72 hrs at 10 uM by CCK8 assay; type: functional; conditions: read-out: GI
Outline: (§1)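 CCK8 viability assay on a panel of human cancer cell lines, with an initial screen at fixed concentrations of 1 µM and 10 µM.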

T47D [3] = assay: Growth inhibition of human T47D cells incubated for 72 hrs at 1 uM by CCK8 assay; type: functional; conditions: read-out: GI; outline: as §1
4T1 = assay: Antitumor activity against mouse 4T1 cells xenografted in BALB/C mouse assessed as inhibition of tumor growth at 50 to 150 mg/kg/day, ip dosed for 21 consecutive days; type: functional, organism-based
Outline: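 Cells implanted orthotopically into mammary fat pads of female BALB/c mice aged 6-8 weeks. Dosing began once tumours averaged 100 mm3: daily IP injection at 50, 100 or 150 mg/kg/day for 21 consecutive days, with a solvent control group. Tumour volume and body weight were followed, given as mean ± SD.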

T47D [4] = assay: Induction of apoptosis in human T47D cells assessed as viable cells level at 5 uM incubated for 48 hrs by annexin V-FITC and propidium iodide staining based flow cytometry (reference value: 96%); type: functional
T47D [5] = assay: Induction of apoptosis in human T47D cells assessed as early apoptotic cells level at 5 uM incubated for 48 hrs by annexin V-FITC and propidium iodide staining based flow cytometry (reference value: 0.75%); type: functional
T47D [6] = assay: Induction of apoptosis in human T47D cells assessed as viable cells level at 0.25 uM incubated for 48 hrs by annexin V-FITC and propidium iodide staining based flow cytometry (reference value: 96%); type: functional
[7] = biological target: CDK2/Cyclin A2 (Homo sapiens) (UniProt P24941+P20248); assay: Inhibition of human CDK2/CyclinA at 1 uM by enzymatic radiometric assay; type: protein-complex assay
Outline: (§2)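 Kinase panel run through the Eurofins KinaseProfiler, with compound at a fixed 1 µM. Values are means of two independent experiments.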

NCI-H460 [8] = assay: Growth inhibition of human H460 cells incubated for 72 hrs at 1 uM by CCK8 assay; type: functional; conditions: NCI-H460, 72 h, read-out: GI; outline: as §1
HeLa = assay: Growth inhibition of human HeLa cells incubated for 72 hrs at 10 uM by CCK8 assay; type: functional; conditions: read-out: GI; outline: as §1
[9] = biological target: Cyclin-dependent kinase 1/cyclin B1 (Homo sapiens) (UniProt P06493+P14635); assay: Inhibition of human CDK1/CyclinB at 1 uM by enzymatic radiometric assay; type: protein-complex assay; outline: as §2
[10] = biological target: Cyclin-dependent kinase 5/CDK5 activator 1 (Homo sapiens) (UniProt Q00535+Q15078); assay: Inhibition of human CDK5/p25 at 1 uM by enzymatic radiometric assay; type: protein-complex assay
[11] = biological target: Cyclin-dependent kinase 2/cyclin E1 (Homo sapiens) (UniProt P24864+P24941); assay: Inhibition of human CDK2/CyclinE at 1 uM by enzymatic radiometric assay; type: protein-complex assay; outline: as §2
MCF7 = assay: Growth inhibition of human MCF7 cells incubated for 72 hrs by CCK8 assay; type: functional, cell-based; conditions: MCF7, 72 h
OVCAR-5 = assay: Growth inhibition of human OVCAR5 cells incubated for 72 hrs at 10 uM by CCK8 assay; type: functional; conditions: OVCAR-5, 72 h, read-out: GI; outline: as §1
T47D [12] = assay: Induction of apoptosis in human T47D cells incubated for 48 hrs by annexin V-FITC and propidium iodide staining based flow cytometry; type: functional, cell-based
NCI-H460 [13] = assay: Growth inhibition of human H460 cells incubated for 72 hrs by CCK8 assay; type: functional, cell-based; conditions: NCI-H460, 72 h
NCI-H460 [14] = assay: Growth inhibition of human H460 cells incubated for 72 hrs at 10 uM by CCK8 assay; type: functional; conditions: NCI-H460, 72 h, read-out: GI; outline: as §1
[15] = biological target: CDK12/Cyclin K (Homo sapiens) (UniProt O75909+Q9NYV4); assay: Inhibition of human CDK12/CyclinK at 1 uM by enzymatic radiometric assay; type: protein-complex assay; outline: as §2
NCI-H1299 = assay: Growth inhibition of human H1299 cells incubated for 72 hrs at 1 uM by CCK8 assay; type: functional; conditions: NCI-H1299, 72 h, read-out: GI; outline: as §1
Mus musculus = assay: Toxicity in mouse 4T1 cells xenografted BALB/C mouse assessed as induction of body weight loss at 50 to 150 mg/kg/day, ip dosed for 21 consecutive days; type: organism-based; conditions: in vivo
Outline: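 Tumor cells were implanted orthotopically into the mammary fat pads of female BALB/c mice aged 6-8 weeks. Once tumors averaged 100 mm3, mice received daily IP injections of 50, 100 or 150 mg/kg/day, or solvent control, for 21 consecutive days. Body weight was tracked and reported as mean with SD.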

CDK9/cyclin T1 = CDK9/cyclin T1 (Homo sapiens, UniProt P50750); assay: Inhibition of human CDK9/CyclinT1 by enzymatic radiometric assay; type: protein-complex assay
Outline: (§3)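 IC50 was determined through a commercial kinase profiling service. Values are the mean of two independent experiments.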

T47D [16] = assay: Growth inhibition of human T47D cells incubated for 72 hrs by CCK8 assay; type: functional, cell-based
A549 [17] = assay: Growth inhibition of human A549 cells incubated for 72 hrs at 10 uM by CCK8 assay; type: functional; conditions: A549, 72 h, read-out: GI; outline: as §1
CDK4/Cyclin D3 = CDK4/Cyclin D3 (Homo sapiens, UniProt P11802); assay: Inhibition of human CDK4/CyclinD3 by enzymatic radiometric assay; type: protein-complex assay
Outline: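 CDK4 activity measured with the Eurofins KinaseProfiler. IC50 and inhibition values are means of two independent experiments.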

A549 [18] = assay: Growth inhibition of human A549 cells incubated for 72 hrs by CCK8 assay; type: functional, cell-based; conditions: A549, 72 h
[19] = biological target: CDK9/cyclin T1 (Homo sapiens) (UniProt O60563+P50750); assay: Inhibition of human CDK9/CyclinT1 at 1 uM by enzymatic radiometric assay; type: protein-complex assay
[20] = biological target: Vascular endothelial growth factor receptor 2 (Homo sapiens, UniProt P35968); assay: Inhibition of human VEGFR2 by enzymatic radiometric assay; outline: as §3
T47D [21] = assay: Induction of cell cycle arrest in human T47D cells assessed as increase in G0/G1 phase accumulation at 0.1 to 1 uM incubated for 24 hrs by flow cytometry; type: functional, cell-based
Outline: (§4)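 Cells were treated for 24 h with compound at 0.1, 0.5 and 1 µM, with LEE011 or vehicle (DMSO) alongside. Cell-cycle phase distribution was then determined by flow cytometry.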

T47D [22] = assay: Induction of apoptosis in human T47D cells assessed as early apoptotic cells level at 0.25 uM incubated for 48 hrs by annexin V-FITC and propidium iodide staining based flow cytometry (reference value: 0.75%); type: functional
T47D [23] = assay: Induction of apoptosis in human T47D cells assessed as necrotic cells level at 0.5 uM incubated for 48 hrs by annexin V-FITC and propidium iodide staining based flow cytometry (reference value: 2.79%); type: functional
T47D [24] = assay: Induction of cell cycle arrest in human T47D cells assessed as increase in G2 phase accumulation at 0.1 to 1 uM incubated for 24 hrs by flow cytometry; type: functional, cell-based; outline: as §4
[25] = biological target: CDK4/Cyclin D3 (Homo sapiens) (UniProt P11802+P30281); assay: Inhibition of human CDK4/CyclinD3 at 1 uM by enzymatic radiometric assay; type: protein-complex assay; outline: as §2
T47D [26] = assay: Induction of apoptosis in human T47D cells assessed as early apoptotic cells level at 1 uM incubated for 48 hrs by annexin V-FITC and propidium iodide staining based flow cytometry (reference value: 0.75%); type: functional

Sequence of Cyclin-dependent kinase 1/cyclin B1 (Homo sapiens) (P06493 whole entry, looked up): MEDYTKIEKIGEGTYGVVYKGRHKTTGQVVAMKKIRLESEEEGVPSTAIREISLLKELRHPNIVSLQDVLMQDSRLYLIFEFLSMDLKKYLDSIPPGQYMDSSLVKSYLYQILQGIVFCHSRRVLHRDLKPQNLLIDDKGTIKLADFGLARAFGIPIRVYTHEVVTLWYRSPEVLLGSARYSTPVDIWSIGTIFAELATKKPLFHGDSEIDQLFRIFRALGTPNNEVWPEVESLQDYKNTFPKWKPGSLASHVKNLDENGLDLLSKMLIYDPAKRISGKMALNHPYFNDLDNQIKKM
Sequence of Cyclin-dependent kinase 1/cyclin B1 (Homo sapiens) (P14635 whole entry, looked up): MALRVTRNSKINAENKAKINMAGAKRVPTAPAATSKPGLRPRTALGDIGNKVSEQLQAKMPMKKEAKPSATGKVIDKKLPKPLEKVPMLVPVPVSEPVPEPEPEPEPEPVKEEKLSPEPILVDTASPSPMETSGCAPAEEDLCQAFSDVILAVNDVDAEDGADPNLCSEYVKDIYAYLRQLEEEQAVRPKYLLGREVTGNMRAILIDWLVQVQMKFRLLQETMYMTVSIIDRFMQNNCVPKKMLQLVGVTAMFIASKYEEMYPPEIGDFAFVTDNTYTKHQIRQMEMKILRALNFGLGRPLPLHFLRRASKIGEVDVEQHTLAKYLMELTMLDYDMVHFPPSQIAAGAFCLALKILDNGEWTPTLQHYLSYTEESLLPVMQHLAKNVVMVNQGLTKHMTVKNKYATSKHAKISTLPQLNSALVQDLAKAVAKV
Sequence of CDK12/Cyclin K (Homo sapiens) (O75909 whole entry, looked up): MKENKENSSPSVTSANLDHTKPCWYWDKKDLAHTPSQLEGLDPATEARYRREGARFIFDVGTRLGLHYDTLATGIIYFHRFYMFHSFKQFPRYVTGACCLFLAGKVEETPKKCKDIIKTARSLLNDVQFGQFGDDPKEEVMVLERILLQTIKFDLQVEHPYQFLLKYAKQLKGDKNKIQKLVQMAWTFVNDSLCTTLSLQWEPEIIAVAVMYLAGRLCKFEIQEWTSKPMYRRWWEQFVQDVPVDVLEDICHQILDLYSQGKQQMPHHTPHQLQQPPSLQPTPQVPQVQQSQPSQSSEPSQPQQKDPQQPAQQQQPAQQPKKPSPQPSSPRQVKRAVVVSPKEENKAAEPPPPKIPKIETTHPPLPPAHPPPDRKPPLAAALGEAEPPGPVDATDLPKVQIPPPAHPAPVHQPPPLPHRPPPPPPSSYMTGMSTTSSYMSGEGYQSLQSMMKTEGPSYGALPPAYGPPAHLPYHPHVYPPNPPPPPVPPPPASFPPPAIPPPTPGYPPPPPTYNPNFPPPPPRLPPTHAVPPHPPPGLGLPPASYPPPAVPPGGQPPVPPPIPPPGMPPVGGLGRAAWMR
Sequence of CDK12/Cyclin K (Homo sapiens) (Q9NYV4 whole entry, looked up): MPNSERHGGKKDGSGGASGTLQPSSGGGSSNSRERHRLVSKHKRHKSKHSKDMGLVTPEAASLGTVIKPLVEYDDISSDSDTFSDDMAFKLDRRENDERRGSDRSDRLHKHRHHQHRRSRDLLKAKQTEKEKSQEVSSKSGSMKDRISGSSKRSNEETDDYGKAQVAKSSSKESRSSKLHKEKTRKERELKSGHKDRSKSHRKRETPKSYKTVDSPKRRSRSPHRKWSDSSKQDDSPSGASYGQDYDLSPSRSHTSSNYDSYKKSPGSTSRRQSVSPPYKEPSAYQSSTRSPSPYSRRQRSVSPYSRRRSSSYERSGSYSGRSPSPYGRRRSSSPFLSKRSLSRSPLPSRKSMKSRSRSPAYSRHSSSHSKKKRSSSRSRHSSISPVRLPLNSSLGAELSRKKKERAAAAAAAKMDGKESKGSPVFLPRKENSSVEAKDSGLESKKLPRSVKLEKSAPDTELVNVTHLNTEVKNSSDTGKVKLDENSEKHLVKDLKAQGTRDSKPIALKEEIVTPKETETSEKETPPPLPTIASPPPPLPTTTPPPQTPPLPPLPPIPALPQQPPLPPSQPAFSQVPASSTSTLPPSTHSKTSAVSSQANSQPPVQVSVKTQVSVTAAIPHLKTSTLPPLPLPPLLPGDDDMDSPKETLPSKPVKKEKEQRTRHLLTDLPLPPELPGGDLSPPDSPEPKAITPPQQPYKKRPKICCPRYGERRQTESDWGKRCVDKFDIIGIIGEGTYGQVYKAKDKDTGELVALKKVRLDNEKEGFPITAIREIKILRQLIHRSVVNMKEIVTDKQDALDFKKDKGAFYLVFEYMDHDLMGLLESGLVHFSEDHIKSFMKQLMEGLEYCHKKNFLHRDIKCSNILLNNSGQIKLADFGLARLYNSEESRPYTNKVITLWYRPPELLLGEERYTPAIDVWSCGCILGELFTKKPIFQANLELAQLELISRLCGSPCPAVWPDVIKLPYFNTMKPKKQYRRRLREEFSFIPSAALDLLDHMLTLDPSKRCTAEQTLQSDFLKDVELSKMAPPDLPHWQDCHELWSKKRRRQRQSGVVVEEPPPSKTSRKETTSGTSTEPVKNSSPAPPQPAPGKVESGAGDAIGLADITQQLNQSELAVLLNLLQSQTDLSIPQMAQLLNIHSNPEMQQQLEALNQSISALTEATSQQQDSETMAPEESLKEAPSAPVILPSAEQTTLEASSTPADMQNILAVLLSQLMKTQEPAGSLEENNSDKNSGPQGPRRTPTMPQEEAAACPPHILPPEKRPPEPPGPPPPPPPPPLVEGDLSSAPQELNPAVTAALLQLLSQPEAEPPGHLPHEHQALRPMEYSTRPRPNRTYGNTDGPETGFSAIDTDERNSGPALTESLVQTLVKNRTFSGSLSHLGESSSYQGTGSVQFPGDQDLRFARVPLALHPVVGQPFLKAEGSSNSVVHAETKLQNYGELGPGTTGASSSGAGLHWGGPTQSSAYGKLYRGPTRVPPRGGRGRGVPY
Sequence of Vascular endothelial growth factor receptor 2 (P35968 whole entry): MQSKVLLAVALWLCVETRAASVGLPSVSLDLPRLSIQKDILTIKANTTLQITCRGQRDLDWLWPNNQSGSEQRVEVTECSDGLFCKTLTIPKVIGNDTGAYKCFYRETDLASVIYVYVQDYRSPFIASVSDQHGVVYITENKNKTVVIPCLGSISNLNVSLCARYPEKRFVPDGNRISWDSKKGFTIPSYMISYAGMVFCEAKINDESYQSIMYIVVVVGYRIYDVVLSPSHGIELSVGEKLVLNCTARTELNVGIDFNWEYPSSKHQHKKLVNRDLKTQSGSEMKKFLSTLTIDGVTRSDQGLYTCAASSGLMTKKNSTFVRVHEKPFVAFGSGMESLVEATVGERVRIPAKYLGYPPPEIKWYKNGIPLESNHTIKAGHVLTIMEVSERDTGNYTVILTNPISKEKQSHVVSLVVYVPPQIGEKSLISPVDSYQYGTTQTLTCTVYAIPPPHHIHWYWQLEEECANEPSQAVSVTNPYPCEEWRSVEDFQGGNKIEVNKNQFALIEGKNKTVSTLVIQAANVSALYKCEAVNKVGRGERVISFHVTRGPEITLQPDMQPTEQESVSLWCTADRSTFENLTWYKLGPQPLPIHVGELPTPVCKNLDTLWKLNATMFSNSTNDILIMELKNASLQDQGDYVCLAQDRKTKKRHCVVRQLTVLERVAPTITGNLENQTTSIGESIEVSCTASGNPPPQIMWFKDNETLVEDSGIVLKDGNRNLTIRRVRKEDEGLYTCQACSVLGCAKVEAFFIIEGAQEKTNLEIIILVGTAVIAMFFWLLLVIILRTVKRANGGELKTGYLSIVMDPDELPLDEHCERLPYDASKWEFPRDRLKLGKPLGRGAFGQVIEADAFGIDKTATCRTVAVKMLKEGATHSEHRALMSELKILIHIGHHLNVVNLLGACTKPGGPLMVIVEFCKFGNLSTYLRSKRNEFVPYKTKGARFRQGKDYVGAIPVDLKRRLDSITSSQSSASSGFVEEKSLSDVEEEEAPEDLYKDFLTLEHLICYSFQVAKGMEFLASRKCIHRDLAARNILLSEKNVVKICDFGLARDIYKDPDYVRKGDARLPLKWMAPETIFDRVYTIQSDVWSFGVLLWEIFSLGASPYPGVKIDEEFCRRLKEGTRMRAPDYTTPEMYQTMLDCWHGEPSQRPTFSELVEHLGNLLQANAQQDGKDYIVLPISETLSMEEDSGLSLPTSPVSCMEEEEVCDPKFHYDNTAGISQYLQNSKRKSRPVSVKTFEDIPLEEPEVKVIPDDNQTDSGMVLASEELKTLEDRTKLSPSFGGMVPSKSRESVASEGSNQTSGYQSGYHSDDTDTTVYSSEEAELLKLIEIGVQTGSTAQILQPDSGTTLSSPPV
Sequence of CDK4/Cyclin D3 (P11802 whole entry): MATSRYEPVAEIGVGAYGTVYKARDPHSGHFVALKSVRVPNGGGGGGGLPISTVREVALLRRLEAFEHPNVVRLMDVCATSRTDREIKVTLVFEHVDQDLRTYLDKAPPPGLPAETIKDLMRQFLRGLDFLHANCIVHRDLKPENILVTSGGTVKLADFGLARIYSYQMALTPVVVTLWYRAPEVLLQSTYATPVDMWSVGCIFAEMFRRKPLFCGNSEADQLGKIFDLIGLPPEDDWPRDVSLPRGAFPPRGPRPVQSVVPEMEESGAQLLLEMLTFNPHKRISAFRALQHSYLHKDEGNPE
Sequence of CDK4/Cyclin D3 (P30281 whole entry, further chain): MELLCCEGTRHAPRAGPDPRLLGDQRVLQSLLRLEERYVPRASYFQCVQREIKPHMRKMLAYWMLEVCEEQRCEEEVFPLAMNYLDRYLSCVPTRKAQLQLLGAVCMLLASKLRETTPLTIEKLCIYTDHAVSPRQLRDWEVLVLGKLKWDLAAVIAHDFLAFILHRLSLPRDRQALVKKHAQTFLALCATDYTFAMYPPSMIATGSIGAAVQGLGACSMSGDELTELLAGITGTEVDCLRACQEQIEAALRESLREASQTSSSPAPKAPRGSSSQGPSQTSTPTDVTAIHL

- inhibition [7]: 29%
- inhibition [9]: 73%
- inhibition [10]: 86%
- inhibition [11]: 85%
- IC50 (MCF7): 338 nM
- IC50 (NCI-H460 [13]): 359 nM
- inhibition [15]: 24%
- IC50 (CDK9/cyclin T1): 12 nM
- IC50 (T47D [16]): 358 nM
- IC50 (CDK4/Cyclin D3): 142 nM
- IC50 (A549 [18]): 456 nM
- inhibition [19]: 98%
- IC50 [20]: > 10000 nM
- inhibition [25]: 102%
SMILES: CN(C)C(=O)c1cc2cnc(Nc3ccc(NC(=O)C4(C(=O)Nc5ccc(F)cc5)CC4)cc3)nc2n1C1CCCC1
- Activity (T47D [1]): 1.39%
- inhibition of growth at 10 µM (T47D [2]): 105%
- inhibition of growth at 1 µM (T47D [3]): 74.7%
- TGI (4T1): Dose-dependent effect
- Activity (T47D [4]): 85%
- Activity (T47D [5]): 7.45%
- Activity (T47D [6]): 94.2%
- inhibition of growth at 1 µM (NCI-H460 [8]): 79.9%
- inhibition of growth at 10 µM (HeLa): 73.7%
- inhibition of growth at 10 µM (OVCAR-5): 79.7%
- Activity (T47D [12]): Dose-dependent effect
- inhibition of growth at 10 µM (NCI-H460 [14]): 102%
- inhibition of growth at 1 µM (NCI-H1299): 93.3%
- Activity (Mus musculus): Non-Toxic
- inhibition of growth at 10 µM (A549 [17]): 102%
- Activity (T47D [21]): Active
- Activity (T47D [22]): 0.52%
- Activity (T47D [23]): 2.69%
- Activity (T47D [24]): Active
- Activity (T47D [26]): 3.16%
